Results reported in ChEMBL document CHEMBL1135657, “Novel dual inhibitors of AChE and MAO derived from hydroxy aminoindan and phenethylamine as potential treatment for Alzheimer's disease” (J Med Chem, 2002).

What was measured:
[1] = biological target: T1, Amine oxidase [flavin-containing] A (Rattus norvegicus, UniProt P21396); assay: In vitro inhibitory concentration against Monoamine oxidase A of rat brain homogenates; value ranges from 100-340; assay type: tissue-based
T1 sequence (P21396 whole entry): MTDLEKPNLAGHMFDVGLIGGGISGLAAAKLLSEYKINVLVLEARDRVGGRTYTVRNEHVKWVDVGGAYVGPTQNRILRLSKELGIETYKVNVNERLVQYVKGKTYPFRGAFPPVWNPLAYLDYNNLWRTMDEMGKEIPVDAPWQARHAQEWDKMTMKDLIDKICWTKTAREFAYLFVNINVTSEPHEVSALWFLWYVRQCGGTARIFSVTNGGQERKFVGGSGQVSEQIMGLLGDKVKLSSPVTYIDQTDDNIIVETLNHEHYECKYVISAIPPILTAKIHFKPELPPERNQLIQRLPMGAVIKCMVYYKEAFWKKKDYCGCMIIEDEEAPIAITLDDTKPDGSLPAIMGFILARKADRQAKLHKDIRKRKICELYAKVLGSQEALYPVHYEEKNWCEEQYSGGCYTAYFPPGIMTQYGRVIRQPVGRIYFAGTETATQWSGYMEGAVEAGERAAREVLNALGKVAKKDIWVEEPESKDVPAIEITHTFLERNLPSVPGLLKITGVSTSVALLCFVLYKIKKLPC

Acetylcholinesterase [2] = biological target: T2, Acetylcholinesterase (Homo sapiens, UniProt P22303); assay: In vitro inhibitory concentration against purified Acetylcholinesterase of human erythrocytes; value ranges from 91.8-732
T2 sequence (P22303 whole entry): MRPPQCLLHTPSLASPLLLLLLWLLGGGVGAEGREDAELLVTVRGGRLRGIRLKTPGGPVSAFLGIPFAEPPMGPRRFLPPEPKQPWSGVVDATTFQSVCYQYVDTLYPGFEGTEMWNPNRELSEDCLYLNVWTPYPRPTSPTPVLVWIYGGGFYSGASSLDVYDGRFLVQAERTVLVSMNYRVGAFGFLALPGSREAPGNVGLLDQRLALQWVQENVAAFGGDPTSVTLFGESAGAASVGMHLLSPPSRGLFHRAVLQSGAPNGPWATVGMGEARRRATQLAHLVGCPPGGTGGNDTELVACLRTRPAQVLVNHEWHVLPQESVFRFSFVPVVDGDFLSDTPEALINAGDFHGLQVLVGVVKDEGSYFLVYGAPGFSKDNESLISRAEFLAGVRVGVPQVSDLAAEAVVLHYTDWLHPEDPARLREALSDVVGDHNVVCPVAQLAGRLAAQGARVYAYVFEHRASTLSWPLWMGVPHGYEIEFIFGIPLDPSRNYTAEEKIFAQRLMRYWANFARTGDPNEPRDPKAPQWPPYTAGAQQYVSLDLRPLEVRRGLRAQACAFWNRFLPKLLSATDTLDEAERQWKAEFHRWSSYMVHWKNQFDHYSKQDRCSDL

Butyrylcholinesterase [3] = biological target: T3, Butyrylcholinesterase (Equus caballus, UniProt Q9N1N9); assay: In vitro inhibitory concentration against Butyrylcholinesterase of horse serum; value ranges from 1.38-1.65
T3 sequence (Q9N1N9 whole entry): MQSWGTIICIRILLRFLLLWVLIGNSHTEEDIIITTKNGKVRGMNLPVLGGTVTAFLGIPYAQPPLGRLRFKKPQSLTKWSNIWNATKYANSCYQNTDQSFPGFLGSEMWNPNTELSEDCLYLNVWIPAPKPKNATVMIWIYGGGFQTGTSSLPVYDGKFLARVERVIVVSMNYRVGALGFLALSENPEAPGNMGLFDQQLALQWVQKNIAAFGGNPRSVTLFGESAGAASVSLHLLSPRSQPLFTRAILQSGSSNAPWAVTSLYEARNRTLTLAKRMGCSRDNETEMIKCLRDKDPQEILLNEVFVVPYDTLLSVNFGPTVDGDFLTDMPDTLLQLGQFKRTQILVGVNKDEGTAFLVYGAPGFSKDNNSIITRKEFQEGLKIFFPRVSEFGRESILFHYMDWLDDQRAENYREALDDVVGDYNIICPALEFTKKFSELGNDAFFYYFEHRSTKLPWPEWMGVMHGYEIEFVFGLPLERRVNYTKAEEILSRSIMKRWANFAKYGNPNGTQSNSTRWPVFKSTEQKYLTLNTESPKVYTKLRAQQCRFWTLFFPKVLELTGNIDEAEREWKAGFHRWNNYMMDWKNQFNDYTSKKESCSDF
Method in brief: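 Ellman assay followed, with 200 µM butyrylthiocholine as substrate. Runs were in triplicate with four-point dose-response curves. IC50 and fiducial limits came from log concentration versus % inhibition.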

[4] = biological target: T4, Amine oxidase [flavin-containing] B (Rattus norvegicus, UniProt P19643); assay: In vitro inhibitory concentration against Monoamine oxidase B of rat brain homogenates; value ranges from 0.07-0.59; assay type: tissue-based
T4 sequence (P19643 whole entry): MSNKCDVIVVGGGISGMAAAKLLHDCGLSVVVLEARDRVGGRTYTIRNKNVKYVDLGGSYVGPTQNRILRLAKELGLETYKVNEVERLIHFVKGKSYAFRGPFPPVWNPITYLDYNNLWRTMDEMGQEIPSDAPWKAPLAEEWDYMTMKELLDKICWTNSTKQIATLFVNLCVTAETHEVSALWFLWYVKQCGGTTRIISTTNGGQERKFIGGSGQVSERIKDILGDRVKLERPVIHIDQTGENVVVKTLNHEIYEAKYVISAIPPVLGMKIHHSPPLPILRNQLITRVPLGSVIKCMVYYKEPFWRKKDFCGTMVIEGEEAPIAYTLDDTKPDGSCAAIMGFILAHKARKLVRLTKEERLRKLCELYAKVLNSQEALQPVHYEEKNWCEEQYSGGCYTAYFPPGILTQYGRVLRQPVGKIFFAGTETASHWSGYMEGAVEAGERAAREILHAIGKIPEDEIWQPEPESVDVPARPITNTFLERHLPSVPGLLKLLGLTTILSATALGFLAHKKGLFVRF
Method in brief: (§1)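 Rat brain homogenate (in 0.3 M sucrose) as enzyme source; compounds diluted 10⁻²M to 10⁻⁹M in 0.05 M phosphate buffer with 0.15 μM clorgyline; preincubated 60 min at 37 °C, then 10 μM ¹⁴C-phenylethylamine added for 20 min more; stopped with citric acid; metabolites extracted into toluene/ethyl acetate, scintillation counted; activity as % of control, tranylcypromine blank.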

[5] = biological target: T4, Amine oxidase [flavin-containing] B; assay: In vitro inhibitory concentration against Monoamine oxidase B of rat brain homogenates; value ranges from 150-360; assay type: tissue-based
[6] = biological target: T1, Amine oxidase [flavin-containing] A; assay: In vitro inhibitory concentration against Monoamine oxidase A of rat brain homogenates; value ranges from 600-1100; assay type: tissue-based
Acetylcholinesterase [7] = biological target: T2, Acetylcholinesterase; assay: In vitro inhibitory concentration against purified Acetylcholinesterase of human erythrocytes
[8] = biological target: T4, Amine oxidase [flavin-containing] B; assay: In vitro inhibitory concentration against Monoamine oxidase B of rat brain homogenates; assay type: tissue-based
Acetylcholinesterase [9] = biological target: T2, Acetylcholinesterase; assay: In vitro inhibitory concentration against purified Acetylcholinesterase of human erythrocytes; value ranges from 22.2-56.8
[10] = biological target: T1, Amine oxidase [flavin-containing] A; assay: In vitro inhibitory concentration against Monoamine oxidase A of rat brain homogenates; value ranges from 100-310; assay type: tissue-based
[11] = biological target: T1, Amine oxidase [flavin-containing] A; assay: In vitro inhibitory concentration against Monoamine oxidase A of rat brain homogenates; value ranges from 11-38; assay type: tissue-based
Acetylcholinesterase [12] = biological target: T2, Acetylcholinesterase
Acetylcholinesterase [13] = biological target: T2, Acetylcholinesterase; assay: In vitro inhibitory concentration against purified Acetylcholinesterase of human erythrocytes; value ranges from 5.6-11.9
[14] = biological target: T4, Amine oxidase [flavin-containing] B; assay: In vitro inhibitory concentration against Monoamine oxidase B of rat brain homogenates; value ranges from 0.19-0.26; assay type: tissue-based; method in brief: as §1
[15] = biological target: T1, Amine oxidase [flavin-containing] A; assay: In vitro inhibitory concentration against Monoamine oxidase A of rat brain homogenates; value ranges from 0.8-1.0; assay type: tissue-based
Acetylcholinesterase [16] = biological target: T2, Acetylcholinesterase; assay: In vitro inhibitory concentration against purified Acetylcholinesterase of human erythrocytes; value ranges from 1.7-2.5
[17] = biological target: T4, Amine oxidase [flavin-containing] B; assay: In vitro inhibitory concentration against Monoamine oxidase B of rat brain homogenates; value ranges from 0.019-0.021; assay type: tissue-based; method in brief: as §1
[18] = biological target: T1, Amine oxidase [flavin-containing] A; assay: In vitro inhibitory concentration against Monoamine oxidase A of rat brain homogenates; value ranges from 0.005-0.010; assay type: tissue-based
[19] = Pseudo-first order rate constant for carbamoylation of ACHE at 400 (uM) concentration; assay type: ADME
Method in brief: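 Pseudo-first-order rate constants kobs measured at 4-5 inhibitor concentrations following Bar-On et al. Apparent bimolecular carbamylation constant ki calculated from these.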

[20] = Pseudo-first order rate constant for carbamoylation of ACHE at 200 (uM) concentration; assay type: ADME
Method in brief: (§2)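 Human erythrocyte AChE, same Ellman conditions: 200 µM […], 60 min preincubation at 37 °C, 0.1 M phosphate pH 7.4. Progressive inhibition followed at 4-5 inhibitor concentrations. Pseudo-first-order k_obs (min⁻¹) derived per concentration; apparent bimolecular carbamylation constant k_i calculated from these.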

[21] = Pseudo-first order rate constant for carbamoylation of ACHE at 100 (uM) concentration; assay type: ADME; method in brief: as §2
[22] = Pseudo-first order rate constant for carbamoylation of ACHE at 300 (uM) concentration; assay type: ADME; method in brief: as §2
Acetylcholinesterase [23] = biological target: T2, Acetylcholinesterase; remark: listed apart in the source
[24] = Pseudo-first order rate constant for carbamoylation of ACHE at 50 (uM) concentration; assay type: ADME; method in brief: as §2
[25] = Bimolecular rate constant for carbamoylation of ACHE; assay type: ADME
Method in brief: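 Human erythrocyte AChE preincubated with inhibitor at 37 °C in 0.1 M phosphate buffer, pH 7.4, under Ellman conditions with 200 µM […]. Pseudo-first-order rate constants (k_obs) for progressive inhibition were obtained at 4-5 inhibitor concentrations. The apparent bimolecular carbamylation constant k_i was calculated from these.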

Butyrylcholinesterase [26] = biological target: T3, Butyrylcholinesterase; assay: In vitro inhibitory concentration against Butyrylcholinesterase of horse serum; value ranges from 1.54-2.83
Acetylcholinesterase [27] = biological target: T2, Acetylcholinesterase; assay: In vitro inhibitory concentration against purified Acetylcholinesterase of human erythrocytes; value ranges from 9.8-157
Butyrylcholinesterase [28] = biological target: T3, Butyrylcholinesterase
[29] = biological target: T4, Amine oxidase [flavin-containing] B; assay: In vitro inhibitory concentration against Monoamine oxidase B of rat brain homogenates; value ranges from 1.6-2.9; assay type: tissue-based
[30] = biological target: T1, Amine oxidase [flavin-containing] A; assay: In vitro inhibitory concentration against Monoamine oxidase A of rat brain homogenates; value ranges from 1.0-1.8; assay type: tissue-based
Acetylcholinesterase [31] = biological target: T2, Acetylcholinesterase; assay: In vitro inhibitory concentration against purified Acetylcholinesterase of human erythrocytes; value ranges from 33.4-148
Acetylcholinesterase [32] = biological target: T2, Acetylcholinesterase; assay: In vitro inhibitory concentration against purified Acetylcholinesterase of human erythrocytes; value ranges from 1.27-1.86
Acetylcholinesterase [33] = biological target: T2, Acetylcholinesterase; assay: In vitro inhibitory concentration against purified Acetylcholinesterase of human erythrocytes; value ranges from […]-[…]
Acetylcholinesterase [34] = biological target: T2, Acetylcholinesterase; assay: In vitro inhibitory concentration against purified Acetylcholinesterase of human erythrocytes; value ranges from 7.33-61.5
[35] = biological target: T1, Amine oxidase [flavin-containing] A; assay: In vitro inhibitory concentration against Monoamine oxidase A of rat brain homogenates; assay type: tissue-based

Compound `C#CCNC(C)Cc1ccccc1` (centres undefined) has an IC50 [1] of 195 µM.
Work on `C#CCN(C)C(C)Cc1cccc(OC(=O)N(C)CC)c1` (centres undefined) yielded an IC50 (Acetylcholinesterase [2]) of 234 µM, an IC50 (Butyrylcholinesterase [3]) of 1.5 µM and an IC50 [4] of 0.1 µM.
For `C#CCNC(C)Cc1cccc(O)c1` (centres undefined), the IC50 [5] was 230 µM and the IC50 [6] was 830 µM.
Compound `CC(c1cccc(OC(=O)N(C)C)c1)N(C)C` (centres undefined) has an IC50 (Acetylcholinesterase [7]) of 0.03 µM.
In the case of `CCN(C)C(=O)Oc1cccc(CCN)c1`, the IC50 [8] is reported as > 1000 µM, the IC50 (Acetylcholinesterase [9]) is reported as 35.5 µM and the IC50 [10] is reported as 180 µM.
In the case of `CCN(C)C(=O)Oc1cccc(CCNC)c1`, the IC50 [8] is reported as > 1000 µM and the IC50 [11] is reported as 20 µM.
In the case of `CN(C)C(=O)Oc1ccc2c(c1)CC(N)CC2` (centres undefined), the IC50 (Acetylcholinesterase [12]) is reported as 3.24 µM.
With `C#CCN(C)[C@H](C)Cc1cccc(OC(=O)N(C)C2CCCCC2)c1` the IC50 (Acetylcholinesterase [13]) was 7.9 µM, the IC50 [14] was 0.22 µM and the IC50 [15] was 0.9 µM.
In the case of `C#CCN(C)[C@H](C)Cc1cccc(OC(=O)N(C)CCCCCC)c1`, the IC50 (Acetylcholinesterase [16]) is reported as 2 µM.
`C#CCN(C)[C@@H]1CCc2ccc(O)cc21` showed an IC50 [17] of 0.02 µM and an IC50 [18] of 0.007 µM.
With `C#CCN[C@@H]1CCc2ccc(OC(=O)N(C)CC)cc21.Cl` the K obs [19] was 52 min⁻¹, the IC50 [8] was > 1000 µM and the K obs [20] was 32 min⁻¹. The K obs [21] was 21 min⁻¹, the K obs [22] was 42 min⁻¹ and the IC50 (Acetylcholinesterase [23]) was 31.8 µM. For the same compound, the K obs [24] was 16 min⁻¹, the “Bimolecular carbamoylation rate constant (ki)” value [25] was 1.7 M⁻¹ s⁻¹ and the IC50 (Butyrylcholinesterase [26]) was 1.98 µM.
`C#CCN(C)C(C)Cc1cccc(OC(=O)N(C)CCC)c1` (centres undefined) showed an IC50 (Acetylcholinesterase [27]) of 33.1 µM and an IC50 (Butyrylcholinesterase [28]) of 22.8 µM.
`C#CCNC1CCc2cccc(O)c21` (centres undefined) gave an IC50 [29] of 2.1 µM and an IC50 [30] of 1.3 µM.
With `CCN(C)C(=O)Oc1ccc2c(c1)CC(N)CC2` (centres undefined) the IC50 (Acetylcholinesterase [31]) was 79.6 µM.
In the case of `CN(C)C(=O)Oc1ccc2c(c1)C(N)CCC2` (centres undefined), the IC50 (Acetylcholinesterase [32]) is reported as 1.48 µM.
For `CCCNC1CCc2ccc(OC(=O)N(C)CC)cc21` (centres undefined), the IC50 (Acetylcholinesterase [33]) was 3.6 µM.
For `C#CCNC1CCc2ccc(OC(=S)N(C)CC)cc21` (centres undefined), the IC50 (Acetylcholinesterase [7]) was > 500 µM.
`CCNC(=O)Oc1ccc2c(c1)C(N)CC2` (centres undefined) gave an IC50 (Acetylcholinesterase [34]) of 17.7 µM.
For `CCCN(C)C(=O)Oc1cccc2c1C(N)CC2` (centres undefined), the IC50 [8] was > 1000 µM and the IC50 [35] was 1000 µM.
